# Most compounds without a hit are left out; they make up all but 2.1% or so of the library.
# MLLE-PAM2 inh: inhibitors of PABP1 MLLE–PAM2 peptide binding, primary screen, biochemical, fluorescence polarization, FITC-PAM2, GST-MLLE. Polyadenylate-binding protein 1 (Homo sapiens), P11940. inhibition, % at 20 µM. 360,000 compounds, 0.36% hits. AID 588489, 2011; in the data active = inhibition above about 35%, passing the limit was not always enough
# EBNA-1 inh: EBNA-1 DNA-binding inhibitors, primary screen, biochemical, fluorescence polarization; inhibition, % at 14.8 µM; 300,000 compounds, 0.34% hits; in the data active = inhibition above about 28%
# HCV NS3 hel inh: inhibitors of HCV NS3 helicase, primary screen, biochemical, Cy5 molecular beacon fluorescence; Hepatitis C virus NS3 helicase; NS3 helicase DNA unwinding; inhibition, % at 10.9 µM; 290,000 compounds, 0.56% hits;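 active = inhibition above the mean of all tested compounds plus 3 SD, set per campaign, cut at about 35% in these data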
#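 System: NS3 helicase fragment of HCV / Schedule: 1 h at 25 °C / Control set: DMSO alone as 0% and 110 µM thioflavine S as 100% / Reagent: Cy5/quencher beacon DNA duplex and ATP to start / Technique: Cy5 fluorescence / Replication: singlicate / Evaluation: % inhibition of end-to-start signal ratio versus controls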
# ZTA counter: ZTA (EBV) inhibition in EBNA-1 counter-screen. ZTA-DNA binding, fluorescence polarization. inhibition, % at 11 µM. 320,000 compounds, 0.15% hits; in the data active = inhibition above about 33%
# Target sequence (P03206 whole entry, looked up): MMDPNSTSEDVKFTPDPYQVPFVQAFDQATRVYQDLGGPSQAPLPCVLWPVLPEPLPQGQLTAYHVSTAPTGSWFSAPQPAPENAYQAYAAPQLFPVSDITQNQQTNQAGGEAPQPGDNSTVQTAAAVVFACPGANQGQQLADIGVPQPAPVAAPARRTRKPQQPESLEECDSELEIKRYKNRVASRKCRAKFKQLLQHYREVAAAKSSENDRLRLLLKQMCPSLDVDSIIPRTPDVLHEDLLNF
# eIF4H FP inh: human eIF4H binding inhibitors, primary screen, translation initiation inhibitor project, biochemical, uHTS, fluorescence polarization. eIF4H fluorescence polarization binding assay. inhibition, % at 35 µM. 290,000 compounds, 0.94% hits;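 note: calls also rest on retests at 20 µM and on dose response follow-up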
# PABP polyA inh: PABP poly(A) RNA binding inhibitors, primary screen, biochemical, fluorescence polarization, uHTS | inhibition, % at 35 µM | 290,000 compounds, 1% hits | AID 2014, 2009;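 note: calls also rest on retests at 20 µM and on dose response follow-up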
# Hits are given with their value; n = inactive; u = inconclusive; x = not tested or not shown; + = active, no number. Unless noted, the rule behind the calls is not given here.
SMILES,MLLE-PAM2 inh,EBNA-1 inh,HCV NS3 hel inh,ZTA counter,eIF4H FP inh,PABP polyA inh
C=CCSc1nc2sc3c(c2c(=O)n1CC=C)CCc1ccccc1-3,n,n,n,n,n,n
Cc1ccc(C(=O)N2CCN(S(=O)(=O)N3CCCCC3)CC2)cc1,n,n,n,n,n,n
Cc1c(C(C)C)c(=O)n(-c2ccc(S(=O)(=O)NC(C)C)cc2)n1C,n,n,n,n,n,n
CCOc1cc2c(C#N)c(N3CCOCC3)nc(N)c2c(N)n1,n,n,x,n,72.6,57.0
Cc1cc(C)cc(NCc2cc(=O)oc3cc(-c4ccccc4)c(O)cc23)c1,n,n,n,n,n,n
O=[N+]([O-])c1cc(CN2CCCC2)c2cccnc2c1O,n,n,n,n,87,n
C/C(Cl)=C/CSc1nc2c(c(=O)[nH]c(=O)n2C)n1C(C)C,n,n,n,n,n,n
CCc1nc(SCC(=O)OC)c2c3c(sc2n1)COC(C)(C)C3,n,n,n,n,n,n
COc1ccc(-c2cc(=O)c3ccc(O)cc3o2)cc1,n,x,x,x,x,x
CCCCNC(=O)NC1CCCC1,n,n,n,n,n,n
COc1ccccc1OCc1cc(C(=O)N2CC3C[C@@H]4CC2C[C@H](C3)C4)no1,n,n,n,n,x,x
O=C(Oc1ccccc1N1C(=O)C2CCCCC2C1=O)c1ccc(Cl)cc1 (stereo not given),n,n,n,n,n,n
NCCCCc1cn(CC(=O)N2CCNCC2)nn1,n,n,n,n,n,57
CN(C[C@H](Cc1ccccc1)N(CCN(CCc1ccccc1)N=O)N=O)N=O,n,n,n,n,n,57
CSc1ccccc1NC(=O)CN(C)CC(=O)Nc1ccccc1N1CCOCC1,n,n,n,n,+,n
c1ccc2c(c1)CCCN2c1nc2ccccc2n2cnnc12,n,n,n,n,80,82
Cc1cc2oc(=O)cc(CN3CCCCC3C)c2cc1Cl (stereo not given),n,n,n,n,n,n
c1ccc(COC2CCCN(Cc3nc(-c4cnccn4)no3)C2)nc1 (stereo not given),n,n,n,n,n,n
O=C(CCc1n[nH]c(=O)[nH]c1=O)N/N=C/c1ccco1,n,n,n,n,77,+
O=C1NN(c2cccc(Br)c2)C(=O)/C1=C\c1ccc(O)cc1,n,n,n,n,n,n
CN(C(=O)CSc1ccc2c(c1)OCCO2)c1ccccc1,n,x,x,x,x,x
CCCOc1ccc(N)cc1N,n,n,n,n,79,102
Cc1ccccc1Nc1nc(N)[nH]c(=O)c1N=O,45,x,x,x,x,x
CCCCNC(=S)NNC(=O)c1csc(C)c1,n,n,n,n,+,53
CC(C)(C)c1cc(/C=N/NC(=O)Cc2nc3ccccc3[nH]2)cc(C(C)(C)C)c1O,n,n,n,n,n,n
SMILES,MLLE-PAM2 inh,EBNA-1 inh,HCV NS3 hel inh,ZTA counter,eIF4H FP inh,PABP polyA inh
CCC(C)[C@H](NC(=O)[C@@H]1Cc2ccccc2CN1)C(=O)NCc1ccc(OC)cc1 (stereo not given in full),n,n,n,n,n,n
CCn1c(O)c(/C=N/n2cnnc2)sc1=S,n,n,n,n,n,n
Cc1occc1-c1nnc(SCC(=O)c2cc3ccccc3oc2=O)o1,n,n,n,n,60,n
Cc1sc2nc(COC(=O)c3ccc(N4CCCC4)c([N+](=O)[O-])c3)[nH]c(=O)c2c1C,n,n,n,n,u,1.7
COc1ccccc1OCC(=O)Nn1c(=S)[nH]c2ncccc2c1=O,44,n,n,n,n,n
O=S(=O)(O)c1cc(O)c2c(O)c(N=Nc3cc(Cl)ccc3O)c(S(=O)(=O)O)cc2c1,n,n,n,n,80,75
O=C(NC(=S)Nc1cccnc1)c1cccc(Cl)c1,43,x,x,x,x,x
O=C(c1ccco1)N1CCN(C(=O)c2cc(Cl)nc3ccccc23)CC1,n,n,x,n,x,x
CN1C=CC(=C[N+](=O)[O-])N(C)C1=O,n,x,x,x,x,x
CCOC(=O)/C=C(\C)Sc1cc(=O)oc2ccccc12,n,n,n,n,n,n
COCC(C)n1c(C)cc(C(=O)COC(=O)c2ccc3c(c2)NC(=O)CS3)c1C (stereo not given),39,n,n,n,n,n
CC(=O)c1ccc(S(=O)(=O)Nc2cccc(-n3cnnn3)c2)cc1,n,n,n,n,98.0,41.3
O=C(N/N=C/c1ccc([N+](=O)[O-])o1)c1cc(-c2ccncc2)nc2ccccc12,n,n,n,n,68,20
O=C(O)Cc1c[nH]c2cccc(O)c12,n,n,n,n,88,94
Cc1cccc(NS(=O)(=O)c2nnc(NC(=O)c3ccc(C)c(C)c3)s2)c1,n,n,n,n,n,n
CCN(CC)c1ncnc2c1[nH]c1ccccc12,n,n,n,n,72,+
Cc1ccc(C)n1-c1cccc(C(=O)O)c1,x,n,x,78,91,77
COc1ccc(-n2ccnc(SCC(=O)NCc3ccc(C)cc3)c2=O)cc1Cl,n,n,x,n,x,x
CC1CC(C)CN(S(=O)(=O)c2ccc(NC(=O)CCNC(=O)c3ccc([N+](=O)[O-])cc3)cc2)C1 (stereo not given),n,x,x,n,x,x
CCOC(=O)Cn1cnc2c(cnn2-c2ccc(OC)cc2)c1=O,n,n,n,n,n,n
COc1cccc(/C=N/NC(=O)c2ccncc2)c1OC(=O)c1ccc(Br)cc1,59,n,n,n,u,u
NNC(=O)c1cccc(COc2ccc3c(c2)CCC3)c1,n,n,n,n,n,n
O=C(CNc1ccc2ccccc2c1)N/N=C/c1ccc(OC(=O)/C=C/c2ccco2)cc1,n,n,n,n,71,+
Cc1cccc(NC(=O)CCS(=O)(=O)c2ccc3c(c2)NC(=O)CS3)n1,n,n,n,n,n,36
CC(=O)Nc1ccc(SC[C@H](Cc2ccccc2)N2CC[C@@H](C(C)(C)C)CCC2=O)cc1,41.7,x,x,n,x,x
SMILES,MLLE-PAM2 inh,EBNA-1 inh,HCV NS3 hel inh,ZTA counter,eIF4H FP inh,PABP polyA inh
O=c1[nH]c2cc3ccccc3cc2nc1C(F)(F)F,41,n,n,n,n,n
COc1cccc(/C=C2\C(=O)C(=O)c3ccccc32)c1,38,n,n,n,n,n
CCOC(=O)c1[nH]c(C)c(C(=O)/C=C/c2ccc(C(=O)O)cc2)c1C,n,n,n,n,n,n
CCOC(=O)c1cnc2ccc(Cl)cc2c1NCCN(C)C,42,n,n,n,u,n
CCOc1ccc(-c2noc(-c3cccnc3)n2)cc1OC,n,n,n,n,n,n
COc1ccc(NC(=O)c2ccc(COCC(F)(F)C(F)F)cc2)cc1,n,n,n,n,+,53
CN(C)N=C1c2cc(S(=O)(=O)N3CCOCC3)ccc2-c2ccc(S(=O)(=O)N3CCOCC3)cc21,n,n,n,n,n,n
CN1Cc2c(N3CCOCC3)nc(SCc3ccccc3)c(C#N)c2CC1(C)C,40,n,n,n,u,u
CCCCOC(=O)Nc1ccc(N2CCCCC2)cc1,n,n,n,n,n,n

# Bioassay records from PubChem.
